Assay results collected from several papers.
Each line is one published result; the experiments were not run side by side.
Target: Serine/threonine-protein kinase PAK 4 (PAK4, Homo sapiens, UniProt O96013)

O=C(c1ccc(Nc2ncc(Cl)c(-c3ccc(Cl)s3)n2)cc1)N1CCC(N2CCCC2)CC1
remaining binding (binding; competition with immobilised ligand; 1 µM): 53%

COc1cnc(Nc2cccc(S(N)(=O)=O)c2)nc1N1CCN(c2ccccc2)CC1
remaining binding (binding; competition with immobilised ligand; 1 µM): 95%

C[C@@H](c1ccc(-n2cnc3c(N)ncnc32)cc1)N1CCc2nn(C)c(Cc3ccccc3)c2C1=O
remaining binding (binding; competition with immobilised ligand; 0.1 µM): 100%

CCC(=O)N[C@@H]1CC[C@H](C(=O)N(C)c2ccc(-c3nc4ccccc4o3)cc2)C1
remaining binding (cell-free assay; competition with immobilised ligand; 1 µM): 100%

Nc1ncc2c(n1)-c1c([nH]c3ccc(C#CC4CC4)cc13)CCCC2
remaining binding (binding; competition with immobilised ligand; 1 µM): 76%

C[C@@H]1CN(c2ccc3ncc(-c4ccc5[nH]nc(C6CC6)c5c4)n3n2)C[C@H](C)O1
remaining binding (binding; competition with immobilised ligand; 0.5 µM): 83%

Cc1cnn2ncc(-c3ccnc(N(C)C)n3)c2c1
remaining binding (binding; 1 µM): 100%

O=C(c1ccc(Nc2nccc(-c3cc4ccccc4s3)n2)cc1)N1CCC(N2CCCC2)CC1
remaining binding (binding; competition with immobilised ligand; 1 µM): 81%

CS(=O)(=O)c1cc(C2(NC(=O)c3cncc4c3cnn4-c3ccc(F)cc3)CC2)ccn1
remaining binding (cell-free assay; competition with immobilised ligand; 1 µM): 100%

CC(C)(C)c1ccc(-c2nc(CBr)nn2-c2cccc(O)c2)cc1
remaining binding (cell-free assay; competition with immobilised ligand; 10 µM): 87%

CN(C)c1nccc(-c2cnc3ncccn23)n1
remaining binding (binding; 1 µM): 88%

O=C(O)c1cc(-c2ccc(C3CCNCC3)cc2)c2ccc(-c3ccc(C(F)(F)F)cc3)cc2c1
remaining binding (cell-free assay; competition with immobilised ligand; 1 µM): 100%

CN(C)c1nccc(-c2cnn3ncccc23)n1
remaining binding (binding; 1 µM): 100%

O=C(NC[C@@H]1[C@H]2CN(C(=O)OCc3cc(C(F)(F)F)cc(C(F)(F)F)c3)C[C@@H]12)c1ccc2[nH]nnc2c1
remaining binding (cell-free assay; competition with immobilised ligand; 1 µM): 100%

N#Cc1ccccc1CSc1nnc2c(n1)[nH]c1ccccc12
remaining binding (binding; competition with immobilised ligand; 10 µM): 87%

CN(C)c1ncc(F)c(-c2cnn3ncccc23)n1
remaining binding (binding; 1 µM): 80%

Cn1cc(Cl)c2c(Oc3c(F)cc(Nc4cc(Cl)nc(N)n4)cc3F)ccnc21
remaining binding (cell-free assay; competition with immobilised ligand; 0.1 µM): 100%

O=C(Nc1c[nH]nc1C(=O)NC1CCNCC1)c1cc(F)cc(F)c1
remaining binding (binding; competition with immobilised ligand; 1 µM): 100%

C[C@H]1CCN(c2nccc(-c3cnn4ncccc34)n2)C1
remaining binding (binding; 1 µM): 95%

CCC(=N\O)/C(C)=C/c1ccc(F)cc1
remaining binding (cell-free assay; competition with immobilised ligand; 1 µM): 100%

FC(F)(F)Oc1cccc(-c2cnc3ccc(-c4ccncc4)nn23)c1
remaining binding (cell-free assay; competition with immobilised ligand; 5 µM): 47%

CC1CCCN1c1nccc(-c2cnn3ncccc23)n1 (stereo not shown)
remaining binding (binding; 1 µM): 100%

Cc1cnc(Nc2ccc(C(=O)N3CCC(N4CCCC4)CC3)cc2)nc1-c1cc2ccccc2s1
remaining binding (binding; competition with immobilised ligand; 1 µM): 70%

O=C(NCc1ncc(C(F)(F)F)cc1Cl)c1ccc2c(c1)C1(CCS(=O)(=O)CC1)[C@H](C1CC1)N2S(=O)(=O)c1ccc(F)cc1
remaining binding (cell-free assay; competition with immobilised ligand; 1 µM): 100%

N[C@H]1CCN(c2nccc(-c3cnn4ncccc34)n2)C1
remaining binding (binding; 1 µM): 88%
